96 molecules from ChEMBL document CHEMBL4513216, “Probing the Open Global Health Chemical Diversity Library for Multistage-Active Starting Points for Next-Generation Antimalarials” (ACS Infect Dis, 2020) can be followed below.

The structures appear in SMILES notation.

This data set in a line: Toxicity liver stage against HepG2, at 10uM. To be noted: human, HepG2-A16-CD81EGFP cells; read-out: INHIBITION
It is filed as cell-based. Details: test concentration 10 uM, cell line HepG2-A16-CD81EGFP. In outline:
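Uninfected HepG2-A16-CD81EGFP cells, 3 × 10^3 per well, 1536-well, plated on prespotted compound at 10 μM final, parasite-free screening media added to match infected plates; puromycin 10 μM positive, DMSO 0.5% negative; run in parallel with 48 h PbLuc assay at 37 °C, 5% CO2; viability by CellTiter-Glo luminescence, normalized to controls.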
On to `COc1ccc(CN2CCC[C@H]2c2nc(-c3cncnc3N)no2)cc1`, for which the cytotoxicity at 10 µM is -57%.

Take `CCOC(=O)[C@H]1[C@@H](O)C(=O)N(C)C12CCN(S(=O)(=O)CC)CC2`: the cytotoxicity at 10 µM was -6.06%.

For `CC(C)Cc1nc(OCC#N)c(C#N)c2c1CCC2`, the cytotoxicity at 10 µM is -1.63%.

As for `CC(C)C[C@H](NC(=O)NC1CCS(=O)(=O)C1)C(=O)NCc1cccnc1` (stereo partly specified), the cytotoxicity at 10 µM came to 0.948%.

As for `COc1ccc(NC(=O)Nc2cnc(N3CCN(C)CC3)nc2)cc1Cl`, the cytotoxicity at 10 µM was -19.8%.

As to `COc1ccc(C(=O)COc2coc(CN3CCCCC3)cc2=O)cc1`, the cytotoxicity at 10 µM amounted to 5.12%.

As for `O=C(O)CNC(=O)Cc1csc(-c2cccc(Cl)c2)n1`, the cytotoxicity at 10 µM is 4.32%.

Consider `CCOC(=O)N1CCN(c2nc(NC)c3ccccc3n2)CC1`, for which the cytotoxicity at 10 µM was -9.75%.

Turning to `Nc1nnc(CCCn2nnc(-c3ccccc3F)n2)s1`, the cytotoxicity at 10 µM was -1.67%.

`CCCNC(=O)c1cc(C(C)C)nc(N2CCCCC2)n1`: the cytotoxicity at 10 µM turned out to be 15.8%.

Regarding `CNC(=O)CCc1cccc(C2CCCN(c3cc(C)ncn3)C2)n1` (stereo unspecified), the cytotoxicity at 10 µM was 1.58%.

For `CN1CCN([C@@H]2CN(C(=O)c3cc4cccc(F)c4[nH]3)C[C@H]2O)CC1`, the cytotoxicity at 10 µM was -6.81%.

As for `Cc1cc2c(=O)n3c(nc2s1)CCN(C(=O)c1nn(C)cc1Cl)CC3`, the cytotoxicity at 10 µM stood at 16.6%.

Regarding `CNC(=O)CN1CCC2(CC1)C[C@@H](O)[C@H](c1ccccc1)NC2=O`, the cytotoxicity at 10 µM is -32.2%.

Regarding `CCCc1ncc(CNC2(c3ccc(Cl)cc3)CC2)cn1`, the cytotoxicity at 10 µM was -31.6%.

As to `Cc1nc(Nc2ncccn2)cc(C2CCN(CC(C)C)C2)n1` (stereo unspecified), the cytotoxicity at 10 µM is -16.1%.

As for `Cc1cccnc1C(=O)N1CCC(Cc2cnc3[nH]ccc3c2)CC1`, the cytotoxicity at 10 µM amounted to 1.85%.

With `Cc1nc(CC(=O)N2CCCCC2c2ccn3ccnc3n2)cs1` (stereo unspecified), the cytotoxicity at 10 µM is -13.4%.

Consider `CC1(C(=O)NCc2ccsc2)CCOCC1`, for which the cytotoxicity at 10 µM was found to be 5.73%.

For `O=C(NCc1nnc2n1C(C(=O)NC1CC1)CC2)c1ccc(Cl)cc1Cl` (stereo unspecified), the cytotoxicity at 10 µM was found to be 5.06%.

As for `CC1CC(NS(=O)(=O)c2ccc(C(F)(F)F)nc2)C1` (stereo unspecified), the cytotoxicity at 10 µM stood at 23.1%.

In the case of `O=S(=O)(NCCCn1cncn1)c1ccc2c(c1)CCO2`, the cytotoxicity at 10 µM is -10.2%.

Regarding `O=C(NCc1ccc(-n2cncn2)nc1)c1cc(Cl)ccn1`, the cytotoxicity at 10 µM was 2.8%.

With `Cc1ccc(F)c2c1CCCN2CC(=O)NC1CCS(=O)(=O)C1` (stereo unspecified), the cytotoxicity at 10 µM was -11.9%.

For the molecule `Cn1ccnc1CN1CCN(Cc2cc(-c3ccccc3)no2)CC1`, the cytotoxicity at 10 µM is -15.5%.

On to `Cc1cccc(C(=O)N2CCSCC2)c1NC(=O)c1cccnc1`, for which the cytotoxicity at 10 µM is -2.83%.

Turning to `Cc1cnc(CNC(=O)NC2CCCN(c3ccccc3F)C2)s1` (stereo unspecified), the cytotoxicity at 10 µM was 16.4%.

As to `Cc1ccc(C(=O)NCCS(=O)(=O)N2CCSCC2)o1`, the cytotoxicity at 10 µM is 6.13%.

On to `COc1ccc(CN(C(=O)C(C)SC)c2cnn(C)c2)c(OC)c1` (stereo unspecified), for which the cytotoxicity at 10 µM is -3.88%.

With `COc1cc(CN2CCC(NC(=O)c3cccn3C)C2)cc(OC)c1` (stereo unspecified), the cytotoxicity at 10 µM was -12.6%.

As to `N#Cc1c(F)cccc1Nc1cnn(CC(O)CN2CCOCC2)c1` (stereo unspecified), the cytotoxicity at 10 µM was -1.47%.

For `Cc1ccc(NC(=O)c2nc(N3CCCCC3)ncc2Cl)cc1I`, the cytotoxicity at 10 µM is -0.906%.

Take `CCN1CCN(c2ccc(F)cc2C(C)NCc2ccccn2)CC1` (stereo unspecified): the cytotoxicity at 10 µM was determined as 7.96%.

Regarding `Cc1nsc(N2CCCN(C(=O)NCc3cc(C)on3)CC2)n1`, the cytotoxicity at 10 µM is -1.63%.

Take `CN1CCCN(S(C)(=O)=O)c2cc(F)ccc21`: the cytotoxicity at 10 µM is -2.24%.

As for `Cc1csc(CNC(=O)NC(C)c2ccc3c(c2)OCCO3)n1` (stereo unspecified), the cytotoxicity at 10 µM was -5.72%.

Consider `CC(CC#N)N(C)Cc1ccc(F)cc1C#N` (stereo unspecified), for which the cytotoxicity at 10 µM is -6.69%.

Turning to `Cc1noc(NS(=O)(=O)c2ccc(Cl)s2)c1C`, the cytotoxicity at 10 µM worked out at 5.3%.

`O=C1CCc2cc(S(=O)(=O)NC(=O)c3ccc4c(c3)CCO4)ccc2N1`: the cytotoxicity at 10 µM is -17.7%.

Turning to `CN(C)S(=O)(=O)c1ccc(CNC(=O)C2CC2)cc1`, the cytotoxicity at 10 µM is 7.04%.

As to `CC(C)CCS(=O)(=O)N1CCCC(c2nncn2C(C)C)C1` (stereo unspecified), the cytotoxicity at 10 µM turned out to be 5.04%.

`N#Cc1ccc(NC(=O)N2CCCCC2CN2CCCC2=O)cc1` (stereo unspecified): the cytotoxicity at 10 µM came to 4.65%.

Consider `Cn1c(=O)ccn(CC(=O)N2CCCC(n3cccn3)C2)c1=O` (stereo unspecified), for which the cytotoxicity at 10 µM is -8.92%.

Regarding `Fc1ccc(C2CN(CCc3ccncc3)CCO2)cc1` (stereo unspecified), the cytotoxicity at 10 µM was determined as 11%.

`CC1CN(CCc2ccncc2)CCO1` (stereo unspecified): the cytotoxicity at 10 µM was -1.99%.

As for `CN(Cc1ccccc1F)C(=O)c1ccoc1`, the cytotoxicity at 10 µM amounted to 11.3%.

For the molecule `COCC1c2nnn(C)c2CCN1C(=O)c1ccc(OC)c(F)c1` (stereo unspecified), the cytotoxicity at 10 µM was -105%.

`Cn1cccc1C(=O)N1C[C@H](OCC2CCOCC2)[C@H]2COC[C@H]21`: the cytotoxicity at 10 µM is -109%.

On to `c1ccc(-c2nnn3c2COC(CNCC2CCOCC2)C3)cc1` (stereo unspecified), for which the cytotoxicity at 10 µM was 11%.

For the molecule `CN(C)C(C(=O)N1CCN(CCn2cccc2)CC1)c1cccc(F)c1` (stereo unspecified), the cytotoxicity at 10 µM was -22.8%.

For `O=C(NCCCOc1cccnc1)c1cn(CCc2ccccc2)nn1`, the cytotoxicity at 10 µM was -0.977%.

As to `OCCN1CCN(Cc2cnc3c(-c4ccccc4)cnn3c2)CC1`, the cytotoxicity at 10 µM is -2.72%.

As for `CCc1ccc(CN(C)C(=O)C(c2ccccc2F)N(C)C)nc1` (stereo unspecified), the cytotoxicity at 10 µM is 4.03%.

Regarding `COCCN1CCCC2(CCN(c3cccc(C(F)(F)F)n3)C2)C1=O` (stereo unspecified), the cytotoxicity at 10 µM was found to be 3.84%.

With `COc1cccc2c1OCC(C(=O)N1Cc3ccccc3C1)C2` (stereo unspecified), the cytotoxicity at 10 µM turned out to be 3.16%.

`CCc1ccccc1CN1CC[C@@]2(O)CCN(S(=O)(=O)N(C)C)C[C@H]2C1`: the cytotoxicity at 10 µM is -2.19%.

Regarding `COCc1cc(CNC(=O)c2c(C)c(C)cc(C)c2C)n[nH]1`, the cytotoxicity at 10 µM was -6.65%.

For `O=S(=O)(NCc1ccccc1)Nc1ccc(-n2ccnc2)cc1`, the cytotoxicity at 10 µM turned out to be 7.03%.

As to `O=C1CC(NCc2ccncc2)CN1CCc1cccc(Cl)c1` (stereo unspecified), the cytotoxicity at 10 µM was -127%.

As for `NCC1CCCCN1Cc1cc(O)c2cccc(F)c2n1` (stereo unspecified), the cytotoxicity at 10 µM was -18.2%.

Turning to `CCc1nc(CN(C)C(=O)c2cc(CN(CC)CC)c(CC)o2)no1`, the cytotoxicity at 10 µM is 0.9%.

Regarding `CC(=O)N[C@@H]1CN(C(=O)c2ccc[nH]2)C[C@H]1c1ccc(C)o1`, the cytotoxicity at 10 µM was found to be 5.16%.

As for `CCOC(=O)c1coc(N2CCN(Cc3ccc(C)cc3)C(=O)C2)n1`, the cytotoxicity at 10 µM was -0.0261%.

Regarding `CN(Cc1ccc(-n2cccn2)cc1)c1nc(N)nc2c1CCNCC2`, the cytotoxicity at 10 µM came to 6.99%.

For the molecule `CN(Cc1cccnc1)CC1(O)CCCN(CC(C)(C)C)C1=O` (stereo unspecified), the cytotoxicity at 10 µM came to 3.09%.

Take `Cc1ccoc1C(=O)N1CCNCC1C(=O)NCc1ccncc1` (stereo unspecified): the cytotoxicity at 10 µM was determined as 6.03%.

As for `CCCn1ncc(C2CC(=O)NCc3nc4sc(C)cn4c32)c1C` (stereo unspecified), the cytotoxicity at 10 µM was -10.8%.

Turning to `CC(=O)Nc1ccc(Oc2ccc(CN3CCCC3)cc2F)cc1`, the cytotoxicity at 10 µM came out at 0.9%.

Take `Cc1cccnc1CN1CCN(C(=O)c2ccn(C(C)(C)C)c2)CC1`: the cytotoxicity at 10 µM was determined as 11%.

On to `O=C(CCc1nc(Cl)n[nH]1)NC1CCCN(CC2CCCCC2)C1` (stereo unspecified), for which the cytotoxicity at 10 µM is -11.4%.

Consider `O=C1NC[C@@]2(C(=O)O)CN(Cc3cccc(C(F)(F)F)c3)C[C@@H]12`, for which the cytotoxicity at 10 µM was -8.58%.

Consider `Cn1c(Cn2cccn2)nnc1C1CCCN(c2ccncc2)C1` (stereo unspecified), for which the cytotoxicity at 10 µM is -14.2%.

Consider `COCCN1CCCC(O)(CN2CCN(c3ncccc3C)CC2)C1=O` (stereo unspecified), for which the cytotoxicity at 10 µM was -10.3%.

With `CC(C)c1nccn1CCCNC(=O)c1ccc(N(C)C)nc1`, the cytotoxicity at 10 µM was 15.7%.

Regarding `Cc1scc(C(=O)N2CCC3(CCCN(C)C3=O)C2)c1-c1ccccc1` (stereo unspecified), the cytotoxicity at 10 µM was -6.05%.

For `O=C(c1cc(=O)[nH]c(=O)[nH]1)N1CCCCC1c1nc2cc(F)ccc2[nH]1` (stereo unspecified), the cytotoxicity at 10 µM is -9.64%.

Take `CN1CCCC(Cc2cncc(Br)c2)CC1` (stereo unspecified): the cytotoxicity at 10 µM is -5.95%.

In the case of `COC(=O)c1cccn1C1CCN(Cc2cccc(C(N)=O)c2)CC1`, the cytotoxicity at 10 µM was -4.7%.

For `CC(C)c1nc(C2CCCN(C(=O)c3ccc4c(c3)OCO4)C2)no1` (stereo unspecified), the cytotoxicity at 10 µM is -14.1%.

As for `Cc1cnn(CC2CN(Cc3nc4cccnc4[nH]3)CCO2)c1` (stereo unspecified), the cytotoxicity at 10 µM is -1.04%.

`Cc1cc(NC(=O)CN2CCn3c(C)nnc3C2)no1`: the cytotoxicity at 10 µM is -3.82%.

On to `Cc1cccc(CS(=O)(=O)CC(=O)NCCCOC(C)C)c1`, for which the cytotoxicity at 10 µM was -5.15%.

On to `Cn1ccnc1CN1CCN(CCOc2ccccc2C#N)CC1`, for which the cytotoxicity at 10 µM was -14.9%.

As to `COc1cccc(CN2CCN(C(=O)CN3CCOCC3)CC2)n1`, the cytotoxicity at 10 µM is -5.7%.

Consider `COc1cccc(C(=O)NS(=O)(=O)c2cccc(C#N)c2)c1OC`, for which the cytotoxicity at 10 µM is -8.06%.

As to `Cc1noc(C2CCN(C(=O)CCNS(C)(=O)=O)CC2)n1`, the cytotoxicity at 10 µM was -21%.

With `Cc1cnc(CN(C)C2CCN(CCn3cc(C#N)cn3)C2)o1` (stereo unspecified), the cytotoxicity at 10 µM is -5.45%.

`Cc1nn(C)c(C)c1C1CCCN1CC(=O)Nc1ccncc1` (stereo unspecified): the cytotoxicity at 10 µM is -5.53%.

For the molecule `Cc1ccn(-c2cccc(C(=O)N3CCCC(n4ccnc4C)C3)c2)n1` (stereo unspecified), the cytotoxicity at 10 µM was -14.2%.

Regarding `COc1ccc(CC(=O)N2CCC[C@@H](N)[C@@H]2c2ccccc2F)cc1`, the cytotoxicity at 10 µM amounted to 2.49%.

As for `COc1ccc(CN2CCn3c(CO)nnc3C2)cc1CN1CCCC1`, the cytotoxicity at 10 µM is -24.5%.

Regarding `c1cnc(N2CCCC3(CCN(c4ncccn4)C3)C2)nc1` (stereo unspecified), the cytotoxicity at 10 µM is -151%.

For `CNC(=O)c1cc2c(nc1N(C)C)CCN(S(=O)(=O)N(C)C)CC2`, the cytotoxicity at 10 µM is -138%.

For `CC(C)N(C)Cc1cncc2c1CCN(CC1CC1)C2`, the cytotoxicity at 10 µM was -102%.

For the molecule `O=C1OCCN1CC(=O)N1C[C@@H]2CC[C@H]1CN(C(=O)c1ccccn1)C2`, the cytotoxicity at 10 µM stood at 13.5%.

Regarding `O=C(Cc1cccs1)N1C[C@H]2CC[C@@H](C1)N(Cc1ccccn1)C2=O`, the cytotoxicity at 10 µM is 1.07%.
